Published values of several laboratories.
Each line is one published result; the experiments were not run side by side.
Cell line: A549
Observed: cell growth or viability

SMILES | assay | setting | endpoint | result
CCC(=O)NCc1ccc(-c2cnc(C3CN(C(=O)c4ccc(NC(=O)[C@@H]5CC(C)(C)CN5)s4)C3)s2)c2ccccc12 | – | 14 days | GI50 | 0.46 µM
O=C(Nc1ccc(-c2cn(Cc3ccc(Br)cc3)nn2)cc1)Nc1ccccc1Br | CCK-8 | 20 µM, 72 h | viability | 77.3%
CCCCCCCCCCCCCCCCCCOc1ccccc1CC(=O)OCC[N+](C)(C)C | SRB | 10 µM | inhibition | 88.5%
COc1ccc(NC(=O)Nc2cccc(-c3cn(Cc4ccccc4C)nn3)c2)cc1 | CCK-8 | 50 µM, 72 h | viability | 212%
N#CSCc1cc(=O)oc2cc(O)ccc12 | SRB | – | GI50 | 5.8 µM
NCC(=O)Nc1ccccc1/N=c1\cc(-c2ccc3c(c2)OCO3)oc2c(N)cccc12 | CCK-8 | 1 µM | inhibition | -3.51%
CCCCCCCCCCCCCCCCCCOc1cccc(CC(=O)OCC[N+]2(C)CCCCC2)c1 | SRB | 10 µM | inhibition | 9.38%
O=C(Nc1ccccc1/N=c1\cc(-c2ccc3c(c2)OCCO3)oc2cc(F)ccc12)N1CCOCC1 | CCK-8 | 1 µM | inhibition | -4.17%
Cc1c(Cl)c(=O)oc2cc(OCCCCSC#N)ccc12 | SRB | – | GI50 | 13 µM
Nc1nc2ccc(-c3c/c(=N\c4ccccc4NC(=O)C4CCNC4)c4ccccc4o3)cc2o1 (centres unmarked) | CCK-8 | 1 µM | inhibition | 22.7%
CCOc1ccc(-c2cc(C(=O)O)c(-c3ccc(Cl)cc3)o2)cc1 | MTT | 48 h | EC50 | 75 µM
CCCCn1cnc2ccc(-c3ccc(NC(=O)C4CCC4)nc3)cc2c1=O | CCK-8 | 72 h | IC50 | 3.93 µM
O=C(NCc1cn(Cc2ccc(Cl)cc2)nn1)Nc1ccc(Cl)cc1 | CCK-8 | 50 µM, 72 h | viability | 67.6%
NCCC(=O)Nc1ccc(/N=c2\cc(-c3ccc4c(c3)OCO4)oc3ccccc23)cc1 | CCK-8 | 1 µM | inhibition | -1.6%
CCCCC(=O)Nc1ccc(-c2ccc3ncn(CC4CC4)c(=O)c3c2)cn1 | CCK-8 | 72 h | IC50 | 0.42 µM
NCC(=O)Nc1ccccc1/N=c1\cc(-c2ccc3c(c2)OCO3)oc2c([N+](=O)[O-])cccc12 | CCK-8 | 1 µM | inhibition | -2.29%
O=C(Nc1ccc(Cl)cc1)Nc1nc2cc(-c3ccc4ncn(Cc5ccccc5)c(=O)c4c3)ccc2s1 | MTT | 72 h | IC50 | > 20 µM
O=C(Nc1cccc(-c2cn(Cc3ccc(Cl)cc3)nn2)c1)Nc1ccccc1Br | CCK-8 | 50 µM, 72 h | viability | 149%
COc1ccc(NC(=O)NCc2cn(Cc3ccccc3C)nn2)cc1 | CCK-8 | 20 µM, 72 h | viability | 65.6%
CCCn1cnc2ccc(-c3ccc(NC(=O)c4ccccc4)nc3)cc2c1=O | CCK-8 | 72 h | IC50 | 0.12 µM
O=C(Nc1ccc(Cl)cc1)Nc1ccc(-c2cn(Cc3ccc(Br)cc3)nn2)cc1 | CCK-8 | 50 µM, 72 h | viability | 78.8%
O=C(Nc1nc2cc(-c3ccc4ncn(Cc5ccccc5)c(=O)c4c3)ccc2s1)c1ccccc1 | MTT | 72 h | IC50 | > 20 µM

SMILES | assay | setting | endpoint | result
CCCCCCCCCCCCCCCCCCOc1ccc(CC(=O)OCC[N+]2(C)CCCC2)cc1 | SRB | 10 µM | inhibition | 2.78%
O=C(NCc1cn(Cc2cccc(Cl)c2)nn1)Nc1ccc(Cl)cc1 | CCK-8 | 20 µM, 72 h | viability | 76.7%
COc1ccc(Cn2cnc3ccc(-c4ccc(NC(=O)c5ccccc5)nc4)cc3c2=O)cc1 | CCK-8 | 72 h | IC50 | > 10 µM
COc1ccc(NC(=O)Nc2ccc(-c3cn(Cc4cccc(Cl)c4)nn3)cc2)cc1 | CCK-8 | 50 µM, 72 h | viability | 91.2%
COc1ccc2/c(=N/c3ccccc3NC(=O)N3CCOCC3)cc(-c3ccc4c(c3)OCCO4)oc2c1 | CCK-8 | 1 µM | inhibition | 2.09%
CCCCn1cnc2ccc(-c3ccc(NC(=O)Nc4ccc(C)cc4)nc3)cc2c1=O | CCK-8 | 72 h | IC50 | > 10 µM
CCCCCCCCCCCCCCCCCCOc1ccc(CC(=O)OCC[N+](C)(C)C)cc1 | SRB | 10 µM | inhibition | 5.41%
COc1ccc(NC(=O)Nc2cccc(-c3cn(Cc4ccc(C)cc4)nn3)c2)cc1 | CCK-8 | 20 µM, 72 h | viability | 146%
O=C(NCc1cn(Cc2ccc(Br)cc2)nn1)Nc1ccccc1Br | CCK-8 | 50 µM, 72 h | viability | 91.5%
CCCCCCCCCCCCCCCCCCOc1ccc(CC(=O)OCCC[N+](C)(C)C)cc1 | SRB | 10 µM | inhibition | 21.9%
CCCCCC(=O)Nc1ccc(-c2ccc3ncn(CCC)c(=O)c3c2)cn1 | CCK-8 | 72 h | IC50 | 0.17 µM
O=C(Nc1ccc(Cl)cc1)Nc1cccc(-c2cn(Cc3cccc(Br)c3)nn2)c1 | CCK-8 | 20 µM, 72 h | viability | 123%
CCCCCCCCCCCCCCCCCCOc1cccc(CC(=O)OCCC[N+](C)(C)C)c1 | SRB | 10 µM | inhibition | 16.2%
COc1ccc(NC(=O)Nc2cccc(-c3cn(Cc4ccc(Cl)cc4)nn3)c2)cc1 | CCK-8 | 50 µM, 72 h | viability | 270%
CCCCn1cnc2ccc(-c3ccc(NC(=O)C4CCCCC4)nc3)cc2c1=O | CCK-8 | 72 h | IC50 | 1.28 µM
CCNc1nc2ccc(-c3c/c(=N\c4ccccc4NC(=O)CCN)c4ccccc4o3)cc2o1 | CCK-8 | 1 µM | inhibition | 14.1%
CCCCn1cnc2ccc(-c3ccc(NC(=O)Nc4ccc(C(F)(F)F)cc4)nc3)cc2c1=O | CCK-8 | 72 h | IC50 | > 10 µM
COc1ccc(NC(=O)NCc2cn(Cc3ccc(Cl)cc3)nn2)cc1 | CCK-8 | 50 µM, 72 h | viability | 80.9%
O=C(Nc1ccc(Cl)cc1)Nc1cccc(-c2cn(Cc3cccc(Cl)c3)nn2)c1 | CCK-8 | 20 µM, 72 h | viability | 115%
COc1ccc2/c(=N/c3ccccc3NC(=O)[C@@H](N)CO)cc(-c3ccc4c(c3)OCCO4)oc2c1 | CCK-8 | 1 µM | inhibition | 1.6%
Cc1ccccc1Cn1cc(-c2cccc(NC(=O)Nc3ccc(F)cc3)c2)nn1 | CCK-8 | 50 µM, 72 h | viability | 175%
O=C(NCc1cn(Cc2ccc(Br)cc2)nn1)Nc1ccc(Cl)cc1 | CCK-8 | 20 µM, 72 h | viability | 102%
